Reference: ChEMBL document CHEMBL1128581, “Structure-activity relationships of analogues of thapsigargin modified at O-11 and O-12” (J Med Chem, 1995)

What was measured:
[1] = Activity against [Ca2+]-ATPase in rabbit white skeletal muscle sarcoplasmic reticulum vesicles
[2] = species on record: Oryctolagus cuniculus; test: Inhibition of the [Ca2+]-ATPase by the compound (1 nM) was determined by the decrease in rate of formation of inorganic phosphate compared to control; set-up: scale not given: the % may be the effect or the level left
Outline: (§1)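 Leaky SR vesicles (5 μg/mL protein) from New Zealand white rabbit hind-leg muscle in pH 7.0 buffer: KCl 120 mM, MOPS 25 mM, EGTA 0.5 mM, CaCl2 0.44 mM, MgCl2 2 mM, A23187 1 μM. Compound added in DMSO (<1%), 5 min preincubation at 30 °C, then ATP 1 mM final. Pi read by malachite green at ≥8 time points; rate from slope.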

[3] = species on record: Oryctolagus cuniculus; test: Inhibition of the [Ca2+]-ATPase by coincubation of the enzyme with the Thapsigargin (activity=49.4) along with the compound at 200 nM concentration; set-up: scale not given: the % may be the effect or the level left
[4] = species on record: Oryctolagus cuniculus; test: Inhibition of the [Ca2+]-ATPase by the compound (30 nM) was determined by the decrease in rate of formation of inorganic phosphate compared to control; set-up: scale not given: the % may be the effect or the level left
Outline: as §1

[5] = species on record: Oryctolagus cuniculus; test: Inhibition of the [Ca2+]-ATPase by the compound (200 nM) was determined by the decrease in rate of formation of inorganic phosphate compared to control; set-up: scale not given: the % may be the effect or the level left
Outline: as §1

[6] = species on record: Oryctolagus cuniculus; test: Inhibition of the [Ca2+]-ATPase by coincubation of the enzyme with the Thapsigargin (activity=49.4) along with the compound at 30 nM concentration; set-up: scale not given: the % may be the effect or the level left
[7] = species on record: Oryctolagus cuniculus; test: Inhibition of the [Ca2+]-ATPase by coincubation of the enzyme with the Thapsigargin (activity=49.4) along with the compound at 1 nM concentration; set-up: scale not given: the % may be the effect or the level left
[8] = species on record: Oryctolagus cuniculus; test: Inhibition of the [Ca2+]-ATPase by the compound (100 nM) was determined by the decrease in rate of formation of inorganic phosphate compared to control; set-up: scale not given: the % may be the effect or the level left
Outline: as §1

[9] = species on record: Oryctolagus cuniculus; test: Inhibition of the [Ca2+]-ATPase by coincubation of the enzyme with the Thapsigargin (activity=53.9) along with the compound at 100 nM concentration; set-up: scale not given: the % may be the effect or the level left
[10] = species on record: Oryctolagus cuniculus; test: Inhibition of the [Ca2+]-ATPase by the compound (20 nM) was determined by the decrease in rate of formation of inorganic phosphate compared to control; set-up: scale not given: the % may be the effect or the level left
Outline: as §1

[11] = species on record: Oryctolagus cuniculus; test: Inhibition of the [Ca2+] - ATPase by coincubation of the enzyme with the Thapsigargin (activity=53.9) along with the compound at 1 nM concentration; set-up: scale not given: the % may be the effect or the level left
[12] = species on record: Oryctolagus cuniculus; test: Inhibition of the [Ca2+]-ATPase by coincubation of the enzyme with the Thapsigargin (activity=53.9) along with the compound at 20 nM concentration; set-up: scale not given: the % may be the effect or the level left
[13] = species on record: Oryctolagus cuniculus; test: Inhibition of the [Ca2+]-ATPase by the compound (10000 nM) was determined by the decrease in rate of formation of inorganic phosphate compared to control; set-up: scale not given: the % may be the effect or the level left
Outline: as §1

[14] = species on record: Oryctolagus cuniculus; test: Inhibition of the [Ca2+]-ATPase by coincubation of the enzyme with the Thapsigargin (activity=56.7) along with the compound at 50000 nM concentration; set-up: scale not given: the % may be the effect or the level left
[15] = species on record: Oryctolagus cuniculus; test: Inhibition of the [Ca2+]-ATPase by coincubation of the enzyme with the Thapsigargin (activity=56.7) along with the compound at 10000 nM concentration; set-up: scale not given: the % may be the effect or the level left
[16] = species on record: Oryctolagus cuniculus; test: Inhibition of the [Ca2+]-ATPase by the compound (1000 nM) was determined by the decrease in rate of formation of inorganic phosphate compared to control; set-up: scale not given: the % may be the effect or the level left
Outline: as §1

[17] = species on record: Oryctolagus cuniculus; test: Inhibition of the [Ca2+]-ATPase by the compound (50000 nM) was determined by the decrease in rate of formation of inorganic phosphate compared to control; set-up: scale not given: the % may be the effect or the level left
Outline: as §1

[18] = Activity against [Ca2+]-ATPase in rabbit white muscle sarcoplasmic reticulum vesicles
[19] = species on record: Oryctolagus cuniculus; test: Inhibition of the [Ca2+]-ATPase by coincubation of the enzyme with the Thapsigargin (activity=56.7) along with the compound at 1000 nM concentration; set-up: scale not given: the % may be the effect or the level left
[20] = species on record: Oryctolagus cuniculus; test: Inhibition of the [Ca2+]-ATPase by coincubation of the enzyme with the Thapsigargin (activity=53.3) along with the compound at 100 nM concentration; set-up: scale not given: the % may be the effect or the level left
[21] = species on record: Oryctolagus cuniculus; test: Inhibition of the [Ca2+]-ATPase by coincubation of the enzyme with the Thapsigargin (activity=53.3) along with the compound at 20 nM concentration; set-up: scale not given: the % may be the effect or the level left
[22] = species on record: Oryctolagus cuniculus; test: Inhibition of the [Ca2+]-ATPase by coincubation of the enzyme with the Thapsigargin (activity=53.3) along with the compound at 1 nM concentration; set-up: scale not given: the % may be the effect or the level left
[23] = species on record: Oryctolagus cuniculus; test: Inhibition of the [Ca2+]-ATPase by the compound (500 nM) was determined by the decrease in rate of formation of inorganic phosphate compared to control; set-up: scale not given: the % may be the effect or the level left
Outline: as §1

[24] = species on record: Oryctolagus cuniculus; test: Inhibition of the [Ca2+]-ATPase by coincubation of the enzyme with the Thapsigargin (activity=56.5) along with the compound at 500 nM concentration; set-up: scale not given: the % may be the effect or the level left
[25] = species on record: Oryctolagus cuniculus; test: Inhibition of the [Ca2+]-ATPase by coincubation of the enzyme with the Thapsigargin (activity=56.5) along with the compound at 5000 nM concentration; set-up: scale not given: the % may be the effect or the level left
[26] = species on record: Oryctolagus cuniculus; test: Inhibition of the [Ca2+]-ATPase by coincubation of the enzyme with the Thapsigargin (activity=56.5) along with the compound at 100 nM concentration; set-up: scale not given: the % may be the effect or the level left
[27] = species on record: Oryctolagus cuniculus; test: Inhibition of the [Ca2+]-ATPase by the compound (5000 nM) was determined by the decrease in rate of formation of inorganic phosphate compared to control; set-up: scale not given: the % may be the effect or the level left
Outline: as §1

Work on `C/C=C(/C)C(=O)O[C@H]1C(C)=C2[C@H]([C@@H]1OC(=O)CCCCC)[C@@](C)(OC(C)=O)C[C@H](OC(=O)CCC)[C@@]1(O)[C@H]2O[C@H](OCC)[C@@]1(C)O` yielded an IC50 [1] of 0.0112 µM.
For `C/C=C(/C)C(=O)O[C@H]1C(C)=C2[C@H]([C@@H]1OC(=O)CCCCCCC)[C@@](C)(OC(C)=O)C[C@H](OC(=O)CCC)[C@@]1(O)[C@H]2OC(=O)[C@@]1(C)O` [THAPSIGARGIN], the IC50 [1] was 0.0096 µM.
`C/C=C(/C)C(=O)O[C@H]1C(C)=C2[C@H]([C@@H]1OC(=O)CCCCCCC)[C@@](C)(O)C[C@H](OC(=O)CCCCCCC)[C@@]1(O)[C@H]2OC(O)[C@@]1(C)O` (some centres not stated) showed a Control [2] of 98.4%, a Control [3] of 16.2% and a Control [4] of 68.9%. The Control [5] was 21.9%, the Control [6] was 34.6% and the IC50 [1] was 0.12 µM. The Control [7] was 51.1%.
`C/C=C(/C)C(=O)O[C@H]1C(C)=C2[C@H]([C@@H]1OC(=O)CCCCC)[C@@](C)(OC(C)=O)C[C@H](OC(=O)CCC)[C@@]1(O)[C@H]2O[C@@H](OC(C)=O)[C@@]1(C)O` showed an IC50 [1] of 0.0184 µM.
`C/C=C(/C)C(=O)O[C@H]1C(C)=C2[C@H]([C@@H]1OC(=O)CCCCC)[C@@](C)(OC(C)=O)C[C@H](OC(=O)CCC)[C@@]1(O)[C@H]2OC(=O)[C@@]1(C)O` gave an IC50 [1] of 0.0098 µM.
In the case of `C/C=C(/C)C(=O)O[C@H]1C(C)=C2[C@H]([C@@H]1OC(=O)CCCCC)[C@@](C)(OC(C)=O)C[C@H](OC(=O)CCC)[C@@]1(O)[C@H]2O[C@H]2OC(C)(C)O[C@]21C`, the Control [2] is reported as 100%, the Control [8] is reported as 66.6% and the Control [9] is reported as 34.7%. For the same molecule, the Control [10] was 81.2%, the IC50 [1] was 0.157 µM and the Control [11] was 55.7%. It also gave a Control [12] of 49.3%.
`C/C=C(/C)C(=O)O[C@H]1C(C)=C2[C@H]([C@@H]1O)[C@@](C)(O)C[C@H](OC(=O)CCC)[C@@]1(O)[C@H]2O[C@H]2OC(C)(C)O[C@]21C` showed a Control [13] of 82.6%, a Control [14] of 25.1% and a Control [15] of 43.5%. The Control [16] was 98.6%, the Control [17] was 50.9% and the IC50 [18] was 60.6 µM. For the same molecule, the Control [19] was 53.8%.
`C/C=C(/C)C(=O)O[C@H]1C(C)=C2[C@H]([C@@H]1OC(=O)CCCCC)[C@@](C)(OC(C)=O)C[C@H](OC(=O)CCC)[C@@]1(O)[C@H]2O[C@H]2O[C@@H](OCC)O[C@]21C` showed a Control [2] of 101%, a Control [8] of 78.6% and a Control [20] of 36.8%. For the same molecule, the Control [10] was 98.4%, the Control [21] was 41.6% and the IC50 [1] was 0.388 µM. It also gave a Control [22] of 52.5%.
Work on `C/C=C(/C)C(=O)O[C@H]1C(C)=C2[C@H]([C@@H]1OC(=O)CCCCC)[C@@](C)(OC(C)=O)C[C@H](OC(=O)CCC)[C@@]1(O)[C@H]2O[C@H]2O[C@]21C` yielded an IC50 [1] of 0.0517 µM.
With `C/C=C(/C)C(=O)O[C@H]1C(C)=C2[C@H]([C@@H]1OC(=O)CCCCC)[C@@](C)(OC(C)=O)C[C@H](OC(=O)CCC)[C@@]1(O)[C@H]2O[C@H]2O[C@H](OCC)O[C@]21C` the IC50 [1] was 0.0241 µM.
Work on `C/C=C(/C)C(=O)O[C@H]1C(C)=C2[C@H]([C@@H]1OC(=O)CCCCC)[C@@](C)(OC(C)=O)C[C@H](OC(=O)CCC)[C@@]1(O)[C@H]2O[C@@H](O)[C@@]1(C)O.C/C=C(/C)C(=O)O[C@H]1C(C)=C2[C@H]([C@@H]1OC(=O)CCCCC)[C@@](C)(OC(C)=O)C[C@H](OC(=O)CCC)[C@@]1(O)[C@H]2O[C@H](O)[C@@]1(C)O` yielded an IC50 [1] of 0.0156 µM.
For `C/C=C(/C)C(=O)O[C@H]1C(C)=C2[C@H]([C@@H]1OC(=O)CCCCC)[C@@](C)(O)C[C@H](OC(=O)CCC)[C@@]1(O)[C@H]2O[C@H]2OC(C)(C)O[C@]21C`, the Control [8] was 97%, the Control [23] was 87% and the Control [24] was 49%. It also gave a Control [25] of 24%, an IC50 [18] of 5.59 µM and a Control [26] of 52.3%. It also gave a Control [27] of 53.7%.
